Assay results reported in ChEMBL document CHEMBL4339228, “Identification of Isoform 2 Acid-Sensing Ion Channel Inhibitors as Tool Compounds for Target Validation Studies in CNS” (ACS Med Chem Lett, 2019).
In brackets after ≈: the same amount, converted by molar mass.

Legend:
[1] = biological target: T1, Acid-sensing ion channel 1/2 (Mus musculus, UniProt Q6NXK8+Q925H0); assay: Inhibition of pH 6.25-stimulated mouse ASIC1a/2a […] expressed in CHOK1 cells assessed as reduction in channel activation by VSD fluorescence assay; format: cell-based
T1 sequence (Q6NXK8 whole entry): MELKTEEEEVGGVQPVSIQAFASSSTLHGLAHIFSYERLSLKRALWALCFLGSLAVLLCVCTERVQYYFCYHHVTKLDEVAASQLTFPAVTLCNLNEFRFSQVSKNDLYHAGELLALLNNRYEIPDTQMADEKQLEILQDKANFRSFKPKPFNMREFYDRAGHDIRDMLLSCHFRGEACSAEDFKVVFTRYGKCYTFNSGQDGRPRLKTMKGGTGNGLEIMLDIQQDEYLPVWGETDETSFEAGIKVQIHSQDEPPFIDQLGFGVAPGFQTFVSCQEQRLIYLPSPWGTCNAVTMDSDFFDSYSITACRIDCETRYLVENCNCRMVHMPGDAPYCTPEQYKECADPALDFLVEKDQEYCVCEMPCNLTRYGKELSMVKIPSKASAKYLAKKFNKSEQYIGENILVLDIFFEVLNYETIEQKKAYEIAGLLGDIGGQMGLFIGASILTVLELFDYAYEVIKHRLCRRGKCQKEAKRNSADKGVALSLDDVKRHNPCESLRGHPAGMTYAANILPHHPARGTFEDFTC
T1 sequence (Q925H0 whole entry): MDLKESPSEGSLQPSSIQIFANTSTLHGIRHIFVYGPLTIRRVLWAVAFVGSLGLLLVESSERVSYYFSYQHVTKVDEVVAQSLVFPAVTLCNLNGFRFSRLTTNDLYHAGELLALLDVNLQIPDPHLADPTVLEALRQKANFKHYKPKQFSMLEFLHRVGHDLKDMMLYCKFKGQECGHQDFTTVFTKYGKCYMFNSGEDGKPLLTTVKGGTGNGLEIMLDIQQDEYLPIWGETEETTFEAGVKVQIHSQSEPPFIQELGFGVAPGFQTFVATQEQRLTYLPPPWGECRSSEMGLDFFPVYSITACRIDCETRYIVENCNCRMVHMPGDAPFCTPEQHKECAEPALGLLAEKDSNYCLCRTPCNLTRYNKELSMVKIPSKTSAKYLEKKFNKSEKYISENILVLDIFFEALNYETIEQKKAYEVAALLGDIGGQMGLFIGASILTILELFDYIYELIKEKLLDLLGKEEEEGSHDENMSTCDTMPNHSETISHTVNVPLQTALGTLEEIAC

[2] = biological target: T2, Acid-sensing ion channel 1 (Mus musculus, UniProt Q6NXK8); assay: Inhibition of pH 6.6-stimulated mouse ASIC1a homomer expressed in CHOK1 cells assessed as reduction in channel activation by VSD fluorescence assay; format: cell-based
T2 sequence (Q6NXK8 whole entry): T1 sequence (Q6NXK8 whole entry)

[3] = biological target: T3, Acid-sensing ion channel 2 (Mus musculus, UniProt Q925H0); assay: Inhibition of pH 5.5-stimulated mouse ASIC2a homomer expressed in CHOK1 cells assessed as reduction in channel activation by VSD fluorescence assay; format: cell-based
T3 sequence (Q925H0 whole entry): T1 sequence (Q925H0 whole entry)

Cytochrome P450 1A2 = biological target: T4, Cytochrome P450 1A2 (Homo sapiens, UniProt P05177); assay: Inhibition of CYP1A2 (unknown origin) using pro-luciferin substrates in presence of NADPH by firefly luciferase reporter gene based P450-Glo assay; format: ADME
T4 sequence (P05177 whole entry): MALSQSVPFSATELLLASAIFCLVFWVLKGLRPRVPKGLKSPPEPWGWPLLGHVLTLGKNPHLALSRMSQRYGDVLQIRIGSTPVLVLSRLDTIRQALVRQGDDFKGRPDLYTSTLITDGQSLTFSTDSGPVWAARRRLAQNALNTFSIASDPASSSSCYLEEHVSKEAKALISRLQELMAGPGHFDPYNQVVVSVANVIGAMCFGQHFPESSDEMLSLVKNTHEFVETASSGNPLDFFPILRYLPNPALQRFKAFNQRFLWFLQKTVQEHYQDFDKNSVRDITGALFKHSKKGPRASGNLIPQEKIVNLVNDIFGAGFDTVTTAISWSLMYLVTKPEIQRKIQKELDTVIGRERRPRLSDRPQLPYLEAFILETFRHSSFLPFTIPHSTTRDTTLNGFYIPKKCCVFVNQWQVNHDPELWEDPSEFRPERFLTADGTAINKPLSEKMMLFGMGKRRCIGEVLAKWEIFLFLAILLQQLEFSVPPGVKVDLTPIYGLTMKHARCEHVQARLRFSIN

[4] = Volume of distribution in NMRI mouse at 1 mg/kg, iv by LC-MS/MS analysis; format: ADME, organism-based; conditions: in vivo
[5] = Cmax in NMRI mouse at 3 mg/kg, po by LC-MS/MS analysis; format: ADME, organism-based; set-up: dose 3 mg/kg, route oral; conditions: in vivo
[6] = Ratio of drug level in brain to plasma of NMRI mouse at 1 mg/kg, iv measured after 2 to 8 hrs post dose; format: ADME, organism-based; conditions: read-out: BPR
albumin = albumin (Homo sapiens, UniProt P02768); assay: Binding affinity to human serum albumin by NMR-based analysis; format: ADME; conditions: read-out: PPB (converted)
albumin, sequence (P02768 whole entry): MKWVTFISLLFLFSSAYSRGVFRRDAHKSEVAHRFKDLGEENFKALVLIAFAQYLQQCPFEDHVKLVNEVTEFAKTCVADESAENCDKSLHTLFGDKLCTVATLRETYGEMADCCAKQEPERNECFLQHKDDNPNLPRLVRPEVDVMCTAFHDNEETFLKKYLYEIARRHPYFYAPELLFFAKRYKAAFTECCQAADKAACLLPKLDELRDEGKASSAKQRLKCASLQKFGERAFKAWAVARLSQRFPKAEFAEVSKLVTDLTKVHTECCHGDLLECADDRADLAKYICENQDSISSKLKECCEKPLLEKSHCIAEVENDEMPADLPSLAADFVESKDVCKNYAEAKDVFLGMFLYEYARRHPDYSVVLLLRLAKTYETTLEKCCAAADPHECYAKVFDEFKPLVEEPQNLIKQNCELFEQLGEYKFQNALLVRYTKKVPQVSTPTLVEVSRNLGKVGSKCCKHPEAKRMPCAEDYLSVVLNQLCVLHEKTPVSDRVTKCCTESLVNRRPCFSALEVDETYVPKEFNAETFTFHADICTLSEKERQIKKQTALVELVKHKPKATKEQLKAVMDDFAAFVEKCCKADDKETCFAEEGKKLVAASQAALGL

[7] = Kinetic solubility of the compound at pH 7.4; format: physicochemical; conditions: buffer, read-out: Kinetic_solubility
[8] = Oral bioavailability in NMRI mouse at 3 mg/kg by LC-MS/MS analysis; format: ADME, organism-based; conditions: in vivo
[9] = Clearance in NMRI mouse at 1 mg/kg, iv by LC-MS/MS analysis; format: ADME, organism-based; conditions: in vivo
[10] = biological target: Voltage-gated inwardly rectifying potassium channel KCNH2 (Homo sapiens, UniProt Q12809); assay: Inhibition of human ERG incubated for 4 hrs by fluorescence polarization assay
Voltage-gated inwardly rectifying potassium channel KCNH2, sequence (Q12809 whole entry): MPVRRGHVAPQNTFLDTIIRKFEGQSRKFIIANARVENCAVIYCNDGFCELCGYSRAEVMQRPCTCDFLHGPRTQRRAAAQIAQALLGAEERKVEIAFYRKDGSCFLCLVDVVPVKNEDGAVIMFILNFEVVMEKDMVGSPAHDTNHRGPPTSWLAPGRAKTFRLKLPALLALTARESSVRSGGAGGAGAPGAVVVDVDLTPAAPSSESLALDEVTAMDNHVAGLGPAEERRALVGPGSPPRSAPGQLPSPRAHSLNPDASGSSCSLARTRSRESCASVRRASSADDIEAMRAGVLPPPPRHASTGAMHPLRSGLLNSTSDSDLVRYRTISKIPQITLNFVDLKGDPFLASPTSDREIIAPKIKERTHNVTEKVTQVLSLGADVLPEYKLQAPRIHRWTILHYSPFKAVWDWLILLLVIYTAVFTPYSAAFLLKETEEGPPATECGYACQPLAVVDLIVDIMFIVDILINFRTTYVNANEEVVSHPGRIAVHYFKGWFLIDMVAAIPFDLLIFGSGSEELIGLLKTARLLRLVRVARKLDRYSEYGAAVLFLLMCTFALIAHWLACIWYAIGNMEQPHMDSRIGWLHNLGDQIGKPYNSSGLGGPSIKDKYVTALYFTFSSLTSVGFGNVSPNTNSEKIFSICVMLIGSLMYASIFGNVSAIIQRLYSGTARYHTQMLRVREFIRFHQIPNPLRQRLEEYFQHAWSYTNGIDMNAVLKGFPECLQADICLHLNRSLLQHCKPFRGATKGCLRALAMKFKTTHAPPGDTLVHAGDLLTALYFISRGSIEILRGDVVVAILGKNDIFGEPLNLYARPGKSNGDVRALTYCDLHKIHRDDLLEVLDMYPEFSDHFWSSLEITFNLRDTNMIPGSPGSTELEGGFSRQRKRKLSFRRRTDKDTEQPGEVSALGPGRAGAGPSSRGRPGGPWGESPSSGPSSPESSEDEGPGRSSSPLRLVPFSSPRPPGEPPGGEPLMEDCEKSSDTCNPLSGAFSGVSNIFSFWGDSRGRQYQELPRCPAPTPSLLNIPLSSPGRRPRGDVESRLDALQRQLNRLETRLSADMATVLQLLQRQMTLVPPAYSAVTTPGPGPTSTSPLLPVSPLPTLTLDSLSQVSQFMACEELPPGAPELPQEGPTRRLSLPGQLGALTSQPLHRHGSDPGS
In short: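 Human ERG inhibition measured at concentrations up to 30 μM.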

SMILES	IC50 [1] [µM]	IC50 [2] [µM]	IC50 [3] [µM]	other results
Cc1nn(-c2ccc(C(C)N)cc2)c(C)c1-c1ccc(F)cc1 (configuration not stated)	> 30	> 30	8.7	
Cc1nn(-c2ccc3c(c2)NCC3)c(C)c1-c1cccc(F)c1	> 30	> 30	> 30	
Cc1nn(-c2ncnc3c2CNC3)c(C)c1-c1cccc(F)c1	> 30	> 30	> 30	
Cc1nn(-c2ccc(CN)cc2)c(C)c1-c1ccc(C(F)(F)F)cc1	> 30	> 30	> 30	
Cc1nn(-c2ccc(CN)cc2)c(C)c1-c1ccc(CN)cc1	> 30	> 30	> 30	
Cc1nn(-c2ccc(CN)nc2)c(C)c1-c1ccc(F)cc1	> 30	> 30	> 30	
Cc1nn(-c2ccc(CN)cc2)c(C)c1-c1ccc(F)cc1	10.9	> 30	18.9	IC50 (Cytochrome P450 1A2): 400 nM; Vd [4]: 50.9 L/kg; Cmax [5]: 90 nM; Kp [6]: 61; fraction unbound (albumin): 0.07; solubility kinetic [7]: 73 µg/mL (≈ 247 µM); bioavailability [8]: 60%; clearance [9]: 224 mL/min/kg; IC50 [10]: > 30 µM
Cc1nn(Cc2ccc(CN)cc2)c(C)c1-c1ccc(F)cc1	> 30	> 30	16.8	
Cc1nn(-c2ncnc3c2CN(C)C3)c(C)c1-c1cccc(F)c1	> 30	> 30	> 30	
Cc1nn(-c2ccc3c(c2)CNC3)c(C)c1-c1cccc(F)c1	11.3	> 30	9.9	
COc1ccc(-c2c(C)nn(-c3ccc(CN)cc3)c2C)cc1	> 30	> 30	16.3	
Cc1nn(-c2cccc(CN)c2)c(C)c1-c1ccc(F)cc1	> 30	> 30	15.6	
Cc1nn(-c2ccc3c(c2)CNC3)c(C)c1-c1ccc(F)cc1	> 30	> 30	8.2	IC50 (Cytochrome P450 1A2): 200 nM; fraction unbound (albumin): 0.05; solubility kinetic [7]: 56 µg/mL (≈ 182 µM); IC50 [10]: > 30 µM
Cc1ccc(-c2c(C)nn(-c3ccc(CN)cc3)c2C)cc1	> 30	> 30	8.8	
Cc1ccc(-c2c(C)nn(-c3ccc(CN)cc3)c2C)cn1	> 30	> 30	> 30	
Cc1nn(-c2ccc(CN)cc2)c(C)c1-c1cccc(F)c1	> 30	> 30	4.3	
NCc1ccc(-n2cc(-c3ccc(F)cc3)cn2)cc1	> 30	> 30	> 30	

Further lines, with some results ahead:

IC50 [1] [µM]	IC50 [2] [µM]	IC50 [3] [µM]	SMILES	other results
> 30	> 30	> 30	Cc1nn(-c2ccc3c(c2)NCC3)c(C)c1-c1ccc(F)cc1	
> 30	> 30	> 30	Cc1nn(-c2ccc(C#N)cc2)c(C)c1-c1ccc(F)cc1	
> 30	> 30	17	Cc1nn(-c2ncnc3c2CNC3)c(C)c1-c1ccc(F)cc1	IC50 (Cytochrome P450 1A2): 800 nM; Vd [4]: 1.4 L/kg; Cmax [5]: 2600 nM; Kp [6]: 1.3; fraction unbound (albumin): 0.06; solubility kinetic [7]: 32 µg/mL (≈ 103 µM); bioavailability [8]: 100%; clearance [9]: 34 mL/min/kg; IC50 [10]: > 30 µM
8.5	> 30	6.1	Cc1nn(-c2ccc(CN)cn2)c(C)c1-c1ccc(F)cc1	
> 30	> 30	> 30	Cc1ccc(-c2c(C)nn(-c3ccc(CN)cc3)c2C)cc1F	
> 30	> 30	11.7	Cc1nn(-c2ccc(CCN)cc2)c(C)c1-c1ccc(F)cc1	
> 30	> 30	> 30	Cc1nn(-c2ccc(CN)cc2)c(C)c1-c1ccc(Cl)cc1	
45.2	56.9	169	N=C(N)c1ccc(/N=N/Nc2ccc(C(=N)N)cc2)cc1 [DIMINAZENE]	
